# Experimental data published in ChEMBL document CHEMBL1828500, “Synthesis and biological evaluation of dihydroindeno and indeno [1,2-e] [1,2,4]triazolo [3,4-b] [1,3,4]thiadiazines as antimicrobial agents” (2011).
# What was measured:
# Format in all cases: functional
# Escherichia coli [1] = experiment: Antibacterial activity against Escherichia coli MTCC 1652 after 24 hrs by agar well diffusion method; settings: MTCC 1652, 24 h
# Outline: (§1)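 MIC by modified agar well diffusion. Two-fold serial dilutions (DMSO stock diluted in sterile distilled water), range 256 to 0.5, placed in wells in triplicate. Agar was pre-seeded with 100 standardized inoculum at 10⁶ cfu/mL. Incubated aerobically at 37 °C for 24 h. MIC taken as lowest concentration giving a clear zone, i.e. complete growth inhibition.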
# Bacillus subtilis [2] = experiment: Antibacterial activity against Bacillus subtilis MTCC 121 at 2 mg/ml after 24 hrs by agar well diffusion method; settings: MTCC 121, 24 h, read-out: DIZ
# Outline: (§2)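 Cultures adjusted to 0.5 McFarland and left 15 min on agar for adsorption. 8 mm wells bored and loaded with compound at 2.0 mg/mL in DMSO. Incubated 37 °C for 24 h. Growth-inhibition zone diameter (mm) read with a zone scale and reported as the average. DMSO served as negative control and ciprofloxacin as positive control.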
# Staphylococcus aureus [3] = experiment: Antibacterial activity against Staphylococcus aureus MTCC 96 after 24 hrs by agar well diffusion method; settings: MTCC 96, 24 h; outline: as §1
# Aspergillus niger = experiment: Antifungal activity against Aspergillus niger assessed as inhibition of mycelial growth at 4 mg/ml after 7 days; settings: 168 h, read-out: GI
# Outline: (§3)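 Poisoned food method. Molds grown on Sabouraud dextrose agar at 25 °C for 7 days to provide inocula. Molten SDA (45 °C) dosed with compound at 4.0 mg/mL in DMSO, then solidified. 8 mm fungal plugs from colony margins placed centrally. Incubated 25 °C for 7 days, in triplicate. % mycelial growth inhibition calculated from colony diameters versus DMSO control. Fluconazole served as positive control.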
# Pseudomonas aeruginosa [4] = experiment: Antibacterial activity against Pseudomonas aeruginosa MTCC 741 at 2 mg/ml after 24 hrs by agar well diffusion method; settings: MTCC 741, 24 h, read-out: DIZ; outline: as §2
# Pseudomonas aeruginosa [5] = experiment: Antibacterial activity against Pseudomonas aeruginosa MTCC 741 after 24 hrs by agar well diffusion method; settings: MTCC 741, 24 h; outline: as §1
# Escherichia coli [6] = experiment: Antibacterial activity against Escherichia coli MTCC 1652 at 2 mg/ml after 24 hrs by agar well diffusion method; settings: MTCC 1652, 24 h, read-out: DIZ; outline: as §2
# Aspergillus flavus = experiment: Antifungal activity against Aspergillus flavus assessed as inhibition of mycelial growth at 4 mg/ml after 7 days; settings: 168 h, read-out: GI; outline: as §3
# Bacillus subtilis [7] = experiment: Antibacterial activity against Bacillus subtilis MTCC 121 after 24 hrs by agar well diffusion method; settings: MTCC 121, 24 h; outline: as §1
# Penicillium sp. = experiment: Antifungal activity against Penicillium sp. assessed as inhibition of mycelial growth at 4 mg/ml after 7 days; settings: 168 h, read-out: GI; outline: as §3
# Staphylococcus aureus [8] = experiment: Antibacterial activity against Staphylococcus aureus MTCC 96 at 2 mg/ml after 24 hrs by agar well diffusion method; settings: MTCC 96, 24 h, read-out: DIZ; outline: as §2
MIC (Escherichia coli [1]) [mg/L],MIC (Staphylococcus aureus [3]) [mg/L],MIC (Pseudomonas aeruginosa [5]) [mg/L],MIC (Bacillus subtilis [7]) [mg/L],Compound,zone of inhibition at 2000 µg/mL (Bacillus subtilis [2]) [mm],inhibition of growth at 4000 µg/mL (Aspergillus niger) [%],zone of inhibition at 2000 µg/mL (Pseudomonas aeruginosa [4]) [mm],zone of inhibition at 2000 µg/mL (Escherichia coli [6]) [mm],inhibition of growth at 4000 µg/mL (Aspergillus flavus) [%],inhibition of growth at 4000 µg/mL (Penicillium sp.) [%],zone of inhibition at 2000 µg/mL (Staphylococcus aureus [8]) [mm]
64,16,128,32,CCc1nnc2n1N=C1c3ccccc3CC1S2 (stereo not drawn),21.6,58.8,16,18.3,55.5,57.7,25.3
128,128,256,64,Cc1cccc2c3nn4c(C(C)C)nnc4sc-3cc12,19.3,65.5,14.6,15,61.1,63.3,17.6
128,32,128,32,Cc1cccc2c1CC1Sc3nnc(-c4ccccc4)n3N=C21 (stereo not drawn),21.6,55.5,15.6,17.3,58.8,60,22.3
